From ChEMBL document CHEMBL4425094, “Novel Benzo[a]quinolizidine Analogs Induce Cancer Cell Death through Paraptosis and Apoptosis” (J Med Chem, 2016)
Calls of active or inactive are those of the source. The calls are words filed in the database; no cut-off is given here.

Experiments:
[1] = tested on: PC-3; test: Induction of cell cycle arrest in human PC3 cells assessed as accumulation in S phase at 1 uM after 24 hrs by […]propidium iodide based flow cytometric analysis (reference value: 21 to 31.6 %); format: functional
[2] = tested on: PC-3; test: Induction of autophagy in human PC3 cells assessed as vacuole formation at 1 uM after 24 hrs in presence of […] inhibitor E-64d by phase-contrast microscopic analysis; format: functional, cell-based
In short: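 PC3 cells were pretreated with the autophagy inhibitor (3-MA or E64d), then exposed to 1 μM test agent for 24 h. Morphology was imaged by phase-contrast microscopy, and viability was read by MTT at 570 nm. Comparison was against agent-only cells.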

[3] = tested on: PC-3; test: Induction of ER stress in human PC3 cells assessed as activation of XBPI mRNA incubated for 22 hrs after ER stress inhibitor 4-PBA exposure for 2 hrs by Western blot analysis; format: functional, cell-based
In short: (§1)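 PC3 cells pretreated 2 h with 4-PBA (100 μM), then compound added for a further 22 h. Viability measured by MTT. GRP78 assessed by Western blot, along with XBP1 mRNA splicing analysis. Morphology by phase contrast.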

[4] = tested on: PC-3M; test: Antitumor activity against human PC3M-lluc-C6 cells xenografted in athymic Balb/c mouse assessed as tumor volume at 15 mg/kg, ip administered every 2 days for 18 days (reference value: 845.6 +/- 84.3 mm'3); format: functional
[5] = tested on: PC-3; test: Induction of ER stress in human PC3 cells assessed as GRP78 upregulation incubated for 22 hrs after ER stress inhibitor 4-PBA exposure for 2 hrs by Western blot analysis; format: functional, cell-based; in short: as §1

Cc1cc(C)cc(COc2cc3c(cc2OCc2cc(C)cc(C)c2)[C@@H]2C[C@H](O)C[C@@H](C)N2CC3)c1 (racemic)
Activity [1]: 10.1 - 20.4%
Activity [2]: Active
Activity [3]: inactive
Activity [4]: 410.2 mm3
Activity [5]: inactive
